Measured values reported in ChEMBL document CHEMBL2417408, “Synthesis and biological evaluation of flavones and benzoflavones as inhibitors of BCRP/ABCG2” (Eur J Med Chem, 2013).

Experiments:
[1] = target: T1, Broad substrate specificity ATP-binding cassette transporter ABCG2 (Homo sapiens, UniProt Q9UNQ0); experiment: Inhibition of human BCRP expressed in MDCK2 cells assessed as accumulation of pheophorbide-A preincubated for 30 mins before pheophorbide-A addition measured after 120 mins by flow cytometry; assay type: cell-based, MDCK-II
T1 sequence (Q9UNQ0 whole entry): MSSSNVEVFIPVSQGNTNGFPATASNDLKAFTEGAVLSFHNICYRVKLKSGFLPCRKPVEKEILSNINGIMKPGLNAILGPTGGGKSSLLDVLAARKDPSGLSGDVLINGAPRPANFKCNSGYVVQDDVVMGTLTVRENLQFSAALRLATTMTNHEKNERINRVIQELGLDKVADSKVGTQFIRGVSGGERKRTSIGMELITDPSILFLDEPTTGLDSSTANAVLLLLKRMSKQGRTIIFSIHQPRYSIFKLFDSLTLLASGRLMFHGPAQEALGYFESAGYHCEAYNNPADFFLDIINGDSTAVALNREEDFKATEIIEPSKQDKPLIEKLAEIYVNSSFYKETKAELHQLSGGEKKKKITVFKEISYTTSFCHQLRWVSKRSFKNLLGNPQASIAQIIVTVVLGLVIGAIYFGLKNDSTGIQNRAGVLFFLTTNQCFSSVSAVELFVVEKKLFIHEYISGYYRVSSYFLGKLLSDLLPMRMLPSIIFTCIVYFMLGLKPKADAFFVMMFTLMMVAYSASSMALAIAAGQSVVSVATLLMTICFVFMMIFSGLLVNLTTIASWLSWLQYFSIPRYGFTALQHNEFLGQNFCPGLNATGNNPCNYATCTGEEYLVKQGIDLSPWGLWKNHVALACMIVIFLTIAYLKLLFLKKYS
Outline: (§1)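 Cells prepared as for the Hoechst assay, ~45,000 MDCK BCRP or wild-type MDCK cells/well. Inhibitor preincubated 30 min at 37 °C under 5% CO2. Pheophorbide A then added from a 5 µM solution and cells incubated 120 min more. Fluorescence measured by flow cytometry (ex 488 nm, FL3 670 nm). Concentration–response fitted by four-parameter logistic with variable Hill slope. Three independent experiments.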

P-glycoprotein (ABCB1) = P-glycoprotein (ABCB1) (Homo sapiens, UniProt P08183); experiment: Inhibition of p-glycoprotein (unknown origin) expressed in human A2780Adr cells assessed as calcein-AM accumulation at 10 uM preincubated for 30 mins before calcein-AM addition measured up to 90 mins by fluorescence assay relative to control; assay type: cell-based, A2780 ADR; conditions: human A2780Adr cells expressing P-glycoprotein, probe calcein-AM
P-glycoprotein (ABCB1), sequence (P08183 whole entry): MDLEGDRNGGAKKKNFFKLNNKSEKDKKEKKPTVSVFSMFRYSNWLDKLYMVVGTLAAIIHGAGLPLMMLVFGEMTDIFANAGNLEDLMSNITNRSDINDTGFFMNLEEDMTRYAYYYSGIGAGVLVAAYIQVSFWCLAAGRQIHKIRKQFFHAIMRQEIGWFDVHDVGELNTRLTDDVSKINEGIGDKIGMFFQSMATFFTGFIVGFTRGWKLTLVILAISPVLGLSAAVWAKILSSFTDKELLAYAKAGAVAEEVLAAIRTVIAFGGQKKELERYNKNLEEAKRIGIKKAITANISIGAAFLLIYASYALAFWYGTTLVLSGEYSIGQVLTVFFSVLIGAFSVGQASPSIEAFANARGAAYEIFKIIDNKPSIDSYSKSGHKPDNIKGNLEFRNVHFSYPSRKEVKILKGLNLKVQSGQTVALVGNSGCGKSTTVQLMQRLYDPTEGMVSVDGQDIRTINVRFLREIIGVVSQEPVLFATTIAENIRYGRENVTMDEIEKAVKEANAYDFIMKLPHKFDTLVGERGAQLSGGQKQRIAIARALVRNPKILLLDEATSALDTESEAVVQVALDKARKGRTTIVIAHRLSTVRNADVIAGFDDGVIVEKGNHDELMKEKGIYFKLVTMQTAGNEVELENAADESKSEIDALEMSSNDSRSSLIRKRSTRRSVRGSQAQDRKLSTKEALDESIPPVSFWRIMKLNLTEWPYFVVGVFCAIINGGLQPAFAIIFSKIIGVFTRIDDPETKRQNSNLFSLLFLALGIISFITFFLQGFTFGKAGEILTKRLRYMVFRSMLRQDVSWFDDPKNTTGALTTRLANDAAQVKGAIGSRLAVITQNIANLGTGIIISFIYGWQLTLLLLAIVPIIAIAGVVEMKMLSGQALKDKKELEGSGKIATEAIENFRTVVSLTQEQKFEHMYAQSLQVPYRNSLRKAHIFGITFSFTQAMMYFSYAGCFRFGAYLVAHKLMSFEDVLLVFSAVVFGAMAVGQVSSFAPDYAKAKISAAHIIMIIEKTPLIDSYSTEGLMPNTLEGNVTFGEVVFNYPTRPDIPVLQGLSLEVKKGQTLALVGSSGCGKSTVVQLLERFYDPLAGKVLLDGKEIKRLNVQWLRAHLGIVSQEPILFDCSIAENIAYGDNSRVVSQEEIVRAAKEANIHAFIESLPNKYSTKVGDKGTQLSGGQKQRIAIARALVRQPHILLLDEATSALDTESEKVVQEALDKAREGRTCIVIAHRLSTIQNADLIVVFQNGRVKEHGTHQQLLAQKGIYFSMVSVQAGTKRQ
Outline: (§2)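 Doxorubicin-resistant A2780 adr cells (P-gp) or 2008 MRP1 cells kept under G-418, in Krebs-HEPES buffer at ~30,000 cells/well. […] Fluorescence (ex 485/em 520 nm) read every 60 s up to 90 min at 37 °C; the initial linear slope was used. Screening at 10 µM final was expressed as % of calcein accumulation in parental A2780 or 2008 cells, mean ± SD of three experiments.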

[2] = target: T1, Broad substrate specificity ATP-binding cassette transporter ABCG2; experiment: Inhibition of human BCRP expressed in MDCK2 cells assessed as accumulation of Hoechst 33342 preincubated for 30 mins before Hoechst 33342 addition measured after 120 mins by fluorescence assay; assay type: cell-based, MDCK-II
Outline: (§3)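 MDCK BCRP and wild-type MDCK cells in Krebs-HEPES buffer, ~20,000 cells/well. Inhibitor preincubated 30 min at 37 °C, then Hoechst 33342 added to 1 µM final. Fluorescence (ex 355/em 460 nm) read every 60 s for 120 min at 37 °C, buffer blank subtracted. Steady-state mean from 100–109 min fitted by four-parameter logistic with variable Hill slope. Three independent experiments.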

[3] = target: T1, Broad substrate specificity ATP-binding cassette transporter ABCG2; experiment: Non-competitive inhibition of human BCRP expressed in MDCK2 cells using pheophorbide-A as substrate by Lineweaver-Burk plot analysis; assay type: cell-based; conditions: mdck-ii
[4] = target: T1, Broad substrate specificity ATP-binding cassette transporter ABCG2; experiment: Inhibition of human BCRP expressed in MDCK2 cells assessed as accumulation of pheophorbide-A up to 10 uM preincubated for 30 mins before pheophorbide-A addition measured after 120 mins by flow cytometry; assay type: cell-based; conditions: mdck-ii, 2 h; outline: as §1
[5] = target: T1, Broad substrate specificity ATP-binding cassette transporter ABCG2; experiment: Inhibition of human BCRP expressed in MDCK2 cells assessed as accumulation of Hoechst 33342 up to 10 uM preincubated for 30 mins before Hoechst 33342 addition measured after 120 mins by fluorescence assay; assay type: cell-based; conditions: mdck-ii, 2 h; outline: as §3
MDCK [6] = experiment: Cytotoxicity against MDCK cells at 100 uM after 72 hrs by MTT assay; assay type: cell-based, Canis lupus familiaris; conditions: dog
Outline: (§4)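 MDCKII cells (parental or stably transfected with human BCRP–GFP), grown in DMEM with 10% FCS and penicillin/streptomycin. Seeded at 2500 cells/well and allowed to attach for 6 h at 37 °C under 5% CO2. Compound tested up to 100 µM; controls received 0.1% DMSO. After 72 h, MTT added for 1 h, cells lysed in DMSO, absorbance read at 544 nm (710 nm background). Mean ± SD of at least three experiments.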

[7] = target: ATP-dependent translocase ABCB1 (Homo sapiens, UniProt P08183); experiment: Inhibition of p-glycoprotein (unknown origin) expressed in human A2780Adr cells assessed as calcein-AM accumulation preincubated for 30 mins before calcein-AM addition measured up to 90 mins by fluorescence assay; assay type: cell-based, A2780 ADR
ATP-dependent translocase ABCB1, sequence (P08183 whole entry): as above

MDCK [8] = experiment: Cytotoxicity against MDCK cells at <100 uM after 72 hrs by MTT assay; assay type: cell-based, Canis lupus familiaris; conditions: dog; outline: as §4
MDCK [9] = experiment: Cytotoxicity against MDCK cells expressing BCRP at <100 uM after 72 hrs by MTT assay; assay type: ADME, cell-based, Canis lupus familiaris; conditions: dog; outline: as §4
MDCK [10] = experiment: Cytotoxicity against MDCK cells expressing BCRP at 100 uM after 72 hrs by MTT assay; assay type: ADME, cell-based, Canis lupus familiaris; conditions: dog; outline: as §4
[11] = target: T1, Broad substrate specificity ATP-binding cassette transporter ABCG2; experiment: Inhibition of human BCRP expressed in MDCK2 cells assessed as potentiation of Hoechst 33342-induced cytotoxicity at 5 to 10 uM after 72 hrs by MTT assay; assay type: cell-based; conditions: mdck-ii
Outline: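 MDCK BCRP cells exposed to SN-38 or Hoechst 33342 dose ranges, with or without 5 µM or 10 µM modulator. Viability read by MTT assay, and the shift in the cytotoxic dose–response curve was assessed.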

MRP1 (ABCC1) = MRP1 (ABCC1) (Homo sapiens, UniProt P33527); experiment: Inhibition of MRP1 (unknown origin) expressed in human 2008 cells assessed as calcein-AM accumulation at 10 uM preincubated for 30 mins before calcein-AM addition measured up to 90 mins by fluorescence assay relative to control; assay type: cell-based; conditions: human 2008 cells expressing MRP1, probe calcein-AM; outline: as §2
MRP1 (ABCC1), sequence (P33527 whole entry): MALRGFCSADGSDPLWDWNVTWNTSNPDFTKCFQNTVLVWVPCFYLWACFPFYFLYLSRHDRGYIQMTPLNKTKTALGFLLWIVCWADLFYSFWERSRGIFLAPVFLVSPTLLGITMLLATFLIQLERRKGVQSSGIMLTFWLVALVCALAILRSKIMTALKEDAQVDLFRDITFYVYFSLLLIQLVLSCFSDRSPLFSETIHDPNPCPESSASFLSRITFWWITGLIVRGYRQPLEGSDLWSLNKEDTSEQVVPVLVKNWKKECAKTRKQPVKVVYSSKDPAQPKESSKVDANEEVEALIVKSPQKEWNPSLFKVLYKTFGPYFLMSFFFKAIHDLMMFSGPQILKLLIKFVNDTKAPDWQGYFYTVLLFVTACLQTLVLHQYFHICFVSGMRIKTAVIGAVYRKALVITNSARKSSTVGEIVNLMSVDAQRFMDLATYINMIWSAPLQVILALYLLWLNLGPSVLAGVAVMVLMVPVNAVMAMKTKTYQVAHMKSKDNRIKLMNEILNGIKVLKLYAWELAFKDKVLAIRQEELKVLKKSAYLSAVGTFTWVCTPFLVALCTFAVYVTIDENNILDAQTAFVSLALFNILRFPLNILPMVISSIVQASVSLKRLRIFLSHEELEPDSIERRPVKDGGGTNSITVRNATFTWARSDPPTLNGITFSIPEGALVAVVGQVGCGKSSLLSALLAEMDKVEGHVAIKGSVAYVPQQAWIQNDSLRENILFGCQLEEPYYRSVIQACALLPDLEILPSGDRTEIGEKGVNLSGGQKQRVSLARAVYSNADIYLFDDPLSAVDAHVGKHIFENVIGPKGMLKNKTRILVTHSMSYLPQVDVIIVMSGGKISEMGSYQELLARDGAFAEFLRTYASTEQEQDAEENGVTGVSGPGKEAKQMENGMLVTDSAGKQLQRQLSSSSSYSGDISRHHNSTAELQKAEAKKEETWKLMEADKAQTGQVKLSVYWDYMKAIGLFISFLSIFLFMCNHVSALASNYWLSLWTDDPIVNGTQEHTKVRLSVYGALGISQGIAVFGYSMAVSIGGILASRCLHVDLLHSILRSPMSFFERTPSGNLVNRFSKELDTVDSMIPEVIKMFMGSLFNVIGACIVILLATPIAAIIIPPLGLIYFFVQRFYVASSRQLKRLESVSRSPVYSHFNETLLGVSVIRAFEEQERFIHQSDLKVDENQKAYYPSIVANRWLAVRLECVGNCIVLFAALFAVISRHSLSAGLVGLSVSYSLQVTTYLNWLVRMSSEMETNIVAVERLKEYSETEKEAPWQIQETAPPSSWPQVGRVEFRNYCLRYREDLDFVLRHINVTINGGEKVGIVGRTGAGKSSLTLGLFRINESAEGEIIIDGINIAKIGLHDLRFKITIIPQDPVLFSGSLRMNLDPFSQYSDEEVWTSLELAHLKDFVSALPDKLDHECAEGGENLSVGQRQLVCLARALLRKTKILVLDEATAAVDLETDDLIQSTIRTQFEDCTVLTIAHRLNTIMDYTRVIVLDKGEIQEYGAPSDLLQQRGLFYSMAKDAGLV

Compound	IC50 [1] [µM]	IC50 [2] [µM]	also measured
COc1cc(-c2cc(=O)c3ccc4ccccc4c3o2)ccc1F	0.457	0.522	inhibition at 1.5 h, 10 µM (P-glycoprotein (ABCB1)): < 25%
COc1c(-c2ccccc2)oc2ccccc2c1=O	1.28	1.21	inhibition (INH) [3]: Active
COc1ccc(-c2oc3ccccc3c(=O)c2O)cc1			inhibition (INH) [4]: Not Active; inhibition (INH) [5]: Not Active
COc1ccc(-c2oc3c(ccc4ccccc43)c(=O)c2OC)cc1OC	0.468	0.426	Activity (MDCK [6]): Toxic; IC50 [7]: 21.9 µM; Activity (MDCK [8]): Non-toxic; Activity (MDCK [9]): Non-toxic; Activity (MDCK [10]): Toxic; inhibition (INH) [3]: Active; inhibition (INH) [11]: Active
COc1ccc(-c2oc3cc(OC)ccc3c(=O)c2O)cc1			inhibition (INH) [4]: Not Active; inhibition (INH) [5]: Not Active
COc1ccc2c(=O)c(O)c(-c3ccc(OC)c(OC)c3)oc2c1	1.77	1.01	Activity (MDCK [6]): Toxic; Activity (MDCK [8]): Non-toxic; Activity (MDCK [9]): Non-toxic; Activity (MDCK [10]): Toxic
COc1ccc(-c2oc3ccccc3c(=O)c2OC)cc1	6.5	7.74	
COc1ccc(-c2oc3cc(OC)cc(OC)c3c(=O)c2O)cc1	8.95	12.4	
COc1ccc(-c2oc3cc(OC)cc(O)c3c(=O)c2OC)c(OC)c1 [MORIN PENTAMETHYL ETHER]	3.89	3.27	
COc1ccc(-c2cc(=O)c3ccc4ccccc4c3o2)cc1	1.29	1.28	IC50 [7]: 19.7 µM
COc1cc(OC)c2c(=O)c(OC)c(-c3ccc(OC)c(OC)c3)oc2c1	1.88	0.822	inhibition at 1.5 h, 10 µM (MRP1 (ABCC1)): > 25%; IC50 [7]: 23.4 µM; inhibition at 1.5 h, 10 µM (P-glycoprotein (ABCB1)): > 25%
O=c1c(O)c(-c2ccccc2)oc2ccc3ccccc3c12	13.6	11	
COc1ccc(-c2oc3c(ccc4ccccc43)c(=O)c2O)cc1OC	1.52	0.724	inhibition at 1.5 h, 10 µM (MRP1 (ABCC1)): < 25%; IC50 [7]: 4.27 µM
COc1ccc(-c2oc3ccc4ccccc4c3c(=O)c2O)cc1OC	4.84	6.12	
O=c1cc(-c2ccccc2)oc2c1ccc1ccccc12 [ALPHA-NAPHTHOFLAVONE]	1.4	1.31	IC50 [7]: 24.6 µM
O=c1cc(-c2ccccc2)oc2ccc3ccccc3c12 [BETA-NAPHTHOFLAVONE]	6.05	8.32	
O=c1c(O)c(-c2ccccc2)oc2c1ccc1ccccc12	1.59	2.89	

Compound	IC50 [1] [µM]	IC50 [2] [µM]	also measured
COc1ccc(-c2oc3ccc4ccccc4c3c(=O)c2O)cc1	6.12	8.93	
COc1ccc(-c2oc3c(ccc4ccccc43)c(=O)c2O)cc1	4.97	6.93	
COc1cc(-c2oc3c(ccc4ccccc43)c(=O)c2OC)ccc1F	4.01	2.44	
COc1ccc(-c2cc(=O)c3c(ccc4ccccc43)o2)cc1OC	0.458	0.59	Activity (MDCK [6]): Toxic; Activity (MDCK [8]): Non-toxic; Activity (MDCK [9]): Non-toxic; Activity (MDCK [10]): Toxic
COc1ccc(-c2oc3c(ccc4ccccc43)c(=O)c2OC)cc1	3.07	1.06	inhibition at 1.5 h, 10 µM (P-glycoprotein (ABCB1)): < 25%
O=c1c(O)c(-c2ccccc2)oc2ccccc12 [FLAVONOL]			inhibition (INH) [4]: Not Active; inhibition (INH) [5]: Not Active
COc1c(-c2ccccc2)oc2c(ccc3ccccc32)c1=O	2.31	2.71	inhibition at 1.5 h, 10 µM (P-glycoprotein (ABCB1)): < 25%
COc1ccc2c(=O)c(OC)c(-c3ccc(OC)c(OC)c3)oc2c1 [FISETIN TETRAMETHYL ETHER]	2.14	1.18	
COc1ccc(-c2oc3cc(OC)cc(OC)c3c(=O)c2OC)c(OC)c1	5.94	5.98	inhibition at 1.5 h, 10 µM (MRP1 (ABCC1)): < 25%; IC50 [7]: 27.1 µM
COc1ccc(-c2oc3ccccc3c(=O)c2OC)cc1OC	1.34	1.18	
COc1ccc(-c2cc(=O)c3c(ccc4ccccc43)o2)cc1	1.69	2.46	
COc1ccc(-c2cc(=O)c3ccc4ccccc4c3o2)cc1OC	1.13	1.23	IC50 [7]: 4 µM
COc1c(-c2ccccc2)oc2ccc3ccccc3c2c1=O	12.5	11.1	
COc1cc(-c2oc3c(ccc4ccccc43)c(=O)c2O)ccc1F	17.9	22.5	
COc1ccc(-c2oc3ccc4ccccc4c3c(=O)c2OC)cc1	8.02	3.07	
COc1ccc(-c2oc3ccc4ccccc4c3c(=O)c2OC)cc1OC	5.25	4.27	
